In ChEMBL document CHEMBL4028848, “Discovery of N-{4-[5-(4-Fluorophenyl)-3-methyl-2-methylsulfanyl-3H-imidazol-4-yl]-pyridin-2-yl}-acetamide (CBS-3595), a Dual p38α MAPK/PDE-4 Inhibitor with Activity against TNFα-Related Diseases” (J Med Chem, 2017):
Calls of active or inactive are those of the source. The rule behind the calls is not given here.

Columns and labels:
[1] = biological target: Tyrosine-protein kinase Lck (Homo sapiens) (UniProt P06239); experiment: Inhibition of Lck (unknown origin) at 10 uM
Sequence of Tyrosine-protein kinase Lck (Homo sapiens) (P06239 2-509 limits assumed): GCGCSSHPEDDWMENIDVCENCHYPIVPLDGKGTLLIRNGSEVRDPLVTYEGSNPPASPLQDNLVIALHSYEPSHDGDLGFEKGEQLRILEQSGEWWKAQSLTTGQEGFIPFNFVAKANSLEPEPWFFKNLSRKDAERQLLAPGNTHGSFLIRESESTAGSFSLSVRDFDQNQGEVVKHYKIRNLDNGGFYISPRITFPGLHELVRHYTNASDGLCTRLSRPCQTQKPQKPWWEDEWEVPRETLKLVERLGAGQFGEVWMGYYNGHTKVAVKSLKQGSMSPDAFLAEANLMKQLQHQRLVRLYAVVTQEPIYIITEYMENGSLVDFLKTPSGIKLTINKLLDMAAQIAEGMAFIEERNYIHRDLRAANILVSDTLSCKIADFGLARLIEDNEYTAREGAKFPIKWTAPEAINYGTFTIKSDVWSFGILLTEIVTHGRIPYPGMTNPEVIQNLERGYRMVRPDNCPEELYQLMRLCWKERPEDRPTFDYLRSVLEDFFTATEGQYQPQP

[2] = biological target: Mitogen-activated protein kinase 8 (Homo sapiens) (UniProt P45983); experiment: Inhibition of JNK1alpha1 (unknown origin) at 10 uM
Sequence of Mitogen-activated protein kinase 8 (Homo sapiens) (P45983 whole entry): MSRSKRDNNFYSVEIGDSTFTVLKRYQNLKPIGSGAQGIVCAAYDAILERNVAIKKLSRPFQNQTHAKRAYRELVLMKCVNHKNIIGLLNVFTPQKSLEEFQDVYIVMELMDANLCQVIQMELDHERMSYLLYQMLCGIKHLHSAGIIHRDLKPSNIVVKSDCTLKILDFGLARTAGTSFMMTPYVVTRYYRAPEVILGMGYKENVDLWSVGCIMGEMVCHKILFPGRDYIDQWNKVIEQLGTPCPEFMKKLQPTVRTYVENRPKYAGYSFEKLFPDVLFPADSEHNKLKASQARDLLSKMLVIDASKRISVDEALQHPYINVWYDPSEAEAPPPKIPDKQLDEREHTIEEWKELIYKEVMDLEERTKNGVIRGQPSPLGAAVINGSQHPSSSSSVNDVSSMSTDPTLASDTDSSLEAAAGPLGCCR

[3] = Cmax in Beagle dog at 40 mg/kg, po by LC-MS/MS analysis; format: ADME, organism-based, Canis lupus familiaris; parameters: dose 40 mg/kg, route oral; details: in vivo
Summary of the method: (§1)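 Toxicokinetics from a maximum-tolerated-dose study in four Beagle dogs given 40 mg/kg orally. Plasma levels of both parent and its predominant metabolite were monitored.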

[4] = biological target: Voltage-gated inwardly rectifying potassium channel KCNH2 (Homo sapiens, UniProt Q12809); experiment: Inhibition of human ERG expressed in HEK293 cells by patch clamp method; format: cell-based
Sequence of Voltage-gated inwardly rectifying potassium channel KCNH2 (Q12809 whole entry): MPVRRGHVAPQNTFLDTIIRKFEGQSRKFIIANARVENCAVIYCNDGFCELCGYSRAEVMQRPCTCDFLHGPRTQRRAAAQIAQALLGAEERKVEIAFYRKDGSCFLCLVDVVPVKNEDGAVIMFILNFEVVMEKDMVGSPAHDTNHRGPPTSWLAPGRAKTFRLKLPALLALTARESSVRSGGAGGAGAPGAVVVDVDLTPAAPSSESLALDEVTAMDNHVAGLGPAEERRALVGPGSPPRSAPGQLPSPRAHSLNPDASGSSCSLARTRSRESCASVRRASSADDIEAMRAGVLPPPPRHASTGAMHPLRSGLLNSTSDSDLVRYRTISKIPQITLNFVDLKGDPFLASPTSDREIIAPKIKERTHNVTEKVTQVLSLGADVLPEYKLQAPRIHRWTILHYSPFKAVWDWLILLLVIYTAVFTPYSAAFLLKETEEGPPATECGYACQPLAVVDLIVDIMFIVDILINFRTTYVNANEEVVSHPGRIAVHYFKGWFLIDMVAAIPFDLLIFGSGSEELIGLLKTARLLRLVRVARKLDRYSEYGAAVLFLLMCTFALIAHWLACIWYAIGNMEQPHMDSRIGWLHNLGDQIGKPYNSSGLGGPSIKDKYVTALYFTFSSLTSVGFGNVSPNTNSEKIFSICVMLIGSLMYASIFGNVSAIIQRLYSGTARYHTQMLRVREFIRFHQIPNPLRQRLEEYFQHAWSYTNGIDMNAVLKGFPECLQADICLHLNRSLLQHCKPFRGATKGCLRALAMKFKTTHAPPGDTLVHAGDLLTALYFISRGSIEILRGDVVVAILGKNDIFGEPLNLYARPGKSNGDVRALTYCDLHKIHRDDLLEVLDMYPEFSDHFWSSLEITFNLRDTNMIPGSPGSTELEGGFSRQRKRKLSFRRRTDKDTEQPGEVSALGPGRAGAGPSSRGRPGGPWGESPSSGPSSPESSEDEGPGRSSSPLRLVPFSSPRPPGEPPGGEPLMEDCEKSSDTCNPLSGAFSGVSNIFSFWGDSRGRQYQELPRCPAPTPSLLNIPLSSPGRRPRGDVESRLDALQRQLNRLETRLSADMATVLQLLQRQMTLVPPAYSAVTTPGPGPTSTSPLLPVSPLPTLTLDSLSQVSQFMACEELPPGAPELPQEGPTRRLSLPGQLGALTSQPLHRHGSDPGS

[5] = Drug metabolism in cynomolgus monkey liver microsomes assessed as 4-(4-(4-fluorophenyl)-1-methyl-2-(methylsulfinyl)-1H-imidazol-5-yl)pyridin-2-amine formation at 10 to 100 uM; format: ADME, Macaca fascicularis, microsome
Summary of the method: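 Test compound incubated at 10, 30 and 100 μM with liver microsomes from rat, Cynomolgus monkey or human, and metabolites monitored.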

[6] = Tmax in mongrel dog at 30 mg/kg, po by LC-MS/MS analysis; format: ADME, organism-based, Canis lupus familiaris; details: in vivo
Homo sapiens = experiment: Toxicity in human assessed as effect on heart rate at 50 mg, po administered as single dose; format: organism-based; details: in vivo
Rattus norvegicus [7] = experiment: Toxicity in Sprague-Dawley rat assessed as premature death at 15 to 150 mg/kg, po administered via gavage for 28 days followed by 2 weeks off without dosing; format: organism-based; details: in vivo
Summary of the method: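 Sprague–Dawley rats, 10–16 per group, 144 in total. Daily dosing for 28 days with vehicle or 15, 50 or 150 mg/kg; the top dose came from a range-finding study. Six males and six females from the control and high-dose groups were followed through a further 2-week treatment-free period. Clinical signs and histopathology recorded.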

Lymphocyte = experiment: Clastogenicity in human lymphocytes in presence of S9 fraction by microneucleus test; format: toxicity, cell-based
Summary of the method: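 Cytogenetic clastogenicity assay in cultured human lymphocytes, run with and without S9 mix.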

[8] = Apparent permeability in human Caco2 cells at 10 uM; format: ADME, cell-based; details: Caco-2
[9] = AUC (0 to infinity) in Beagle dog at 40 mg/kg, po by LC-MS/MS analysis; format: ADME, organism-based, Canis lupus familiaris; parameters: dose 40 mg/kg, time infinity, route oral; details: in vivo; summary of the method: as §1
Rattus norvegicus [10] = experiment: In vivo inhibition of P38 MAPKalpha in Lewis rat assessed as decrease in LPS-stimulated TNFalpha level in serum at 10 mg/kg, po pretreated for 1 hr followed by LPS addition measured after 1.5 hrs post dose relative to control; format: functional
Summary of the method: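 Lewis rats, n = 8/group: females dosed orally at 10 mg/kg at −1, −3 or −5 h relative to LPS challenge, plus one male group dosed at −1 h. Male and female vehicle controls were given at −1 h. Serum TNFα was measured after LPS and compared with vehicle.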

[11] = AUC (0 to t) in female Sprague-Dawley rat at 30 mg/kg, po by LC-MS/MS analysis; format: ADME, organism-based; details: in vivo
Summary of the method: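 Rats of each sex received a single oral dose of 30 mg/kg. Plasma concentration–time profiles of parent were determined separately for females and males.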

Rattus norvegicus [12] = experiment: Toxicity in Sprague-Dawley rat assessed as dyspnea at 2000 mg/kg, po administered via gavage measured on day 1 and 2; format: organism-based; details: in vivo

Row | inhibition [1] | inhibition [2] | Compound | Cmax [3] [µM] | IC50 [4] [µM] | Drug metabolism [5] | Tmax [6] [h] | Activity (Homo sapiens) | Activity (Rattus norvegicus [7]) | Activity (Lymphocyte) | Papp at 10 µM [8] [×10⁻⁶ cm/s] | AUC(0-inf) [9] [µM·h] | inhibition in vivo at 10 mg/kg (Rattus norvegicus [10]) [%] | AUC(0-t) [11] [µM·h] | Activity (Rattus norvegicus [12])
1 | inactive | inactive | Cn1c([S+](C)[O-])nc(-c2ccc(F)cc2)c1-c1ccnc(N)c1 (centres undefined) |  |  |  |  |  |  |  |  |  |  |  | 
2 |  |  | CC(=O)Nc1cc(-c2c(-c3ccc(F)cc3)nc([S+](C)[O-])n2C)ccn1 (centres undefined) | 15.6 | 213 | Metabolite_Detected | 2 | Non-Toxic | Non-Toxic | Non-Toxic | 18.5 | 120 | 76 | 40.9 | Toxic
